Data reported in ChEMBL document CHEMBL4706643 (J Med Chem, 2021).

How the values were obtained:
Hepatitis B virus = experiment: Antiviral activity against HBV infected in human HepG2-NTCP cells assessed as reduction in HBeAg secretion cells inoculated with virus for 4 hrs at room temperature and 37 degree C for 24 hrs followed inoculum changed with PMM medium for every 2 days until day 5 post infection by ELISA; assay type: functional, organism-based
[1] = Intrinsic clearance in human liver microsomes at 1 uM preincubated for 5 mins followed by NADPH addition and measured upto 60 mins by LC-MS analysis; assay type: ADME, Microsome; conditions: read-out: CLH
Method in brief: (§1)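 Human or mouse liver microsomes, final 1 mg/mL in 0.05 M phosphate buffer pH 7.4; compound final 1 μM, preincubated 37 °C 5 min, started with 1 mM NADPH; sampled at 0, 5, 15, 30, 60 min, methanol quench, −20 °C 1 h, centrifuged, supernatant by LC–MS.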

[2] = Intrinsic clearance in rat liver microsomes at 1 uM preincubated for 5 mins followed by NADPH addition and measured upto 60 mins by LC-MS analysis; assay type: ADME, Microsome; conditions: time 65 min, read-out: CLH
[3] = Intrinsic clearance in mouse liver microsomes at 1 uM preincubated for 5 mins followed by NADPH addition and measured upto 60 mins by LC-MS analysis; assay type: ADME, Microsome; conditions: read-out: CLH; method in brief: as §1
[4] = target: T1, Hepatic sodium/bile acid cotransporter (Homo sapiens, UniProt Q14973); experiment: Inhibition of human NTCP expressed in human HepG2 cells assessed as decrease in NTCP surface expression at 2 uM incubated for 2 hrs by DAPI staining based analysis; assay type: cell-based; conditions: hepg2, 2 h
T1 sequence (Q14973 whole entry): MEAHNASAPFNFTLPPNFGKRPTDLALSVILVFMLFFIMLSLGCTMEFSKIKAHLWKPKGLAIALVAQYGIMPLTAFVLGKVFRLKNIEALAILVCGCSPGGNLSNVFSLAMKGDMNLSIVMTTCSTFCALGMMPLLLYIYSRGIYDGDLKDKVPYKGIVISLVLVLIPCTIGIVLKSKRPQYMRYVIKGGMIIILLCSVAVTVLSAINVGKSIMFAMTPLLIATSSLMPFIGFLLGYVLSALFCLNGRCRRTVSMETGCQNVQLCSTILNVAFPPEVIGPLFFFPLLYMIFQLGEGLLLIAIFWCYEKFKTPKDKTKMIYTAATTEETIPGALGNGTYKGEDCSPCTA
Method in brief: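 HepG2-NTCP cells treated 2 h with DMSO, compound or TLCA at 2 μM, then immunostained for NTCP to assess cell-surface distribution.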

IC50 (Hepatitis B virus) [nM] | microsomal CLint at 1 µM [1] [µL/min/mg] | microsomal CLint at 1 µM [2] [µL/min/mg] | microsomal CLint at 1 µM [3] [µL/min/mg] | inhibition (INH) [4] | SMILES
206 | 7.7 | 2 | 0.3 |  | CC[C@@H]1NC(=O)[C@H]([C@@H]2O[C@@H](Sc3cccc(OCc4ccc(F)cc4)c3)C[C@H]2C)N(C)C(=O)[C@H](C(C)C)N(C)C(=O)[C@H](CC(C)C)N(C)C(=O)[C@H](CC(C)C)N(C)C(=O)[C@@H](C)NC(=O)[C@H](C)NC(=O)[C@H](CC(C)C)N(C)C(=O)[C@H](C(C)C)NC(=O)[C@H](CC(C)C)N(C)C(=O)CN(C)C1=O
116 | 4.2 |  | 2.2 |  | CC[C@@H]1NC(=O)[C@H]([C@@H]2O[C@@H](Sc3cc(Cl)cc(OC)c3)C[C@H]2C)N(C)C(=O)[C@H](C(C)C)N(C)C(=O)[C@H](CC(C)C)N(C)C(=O)[C@H](CC(C)C)N(C)C(=O)[C@@H](C)NC(=O)[C@H](C)NC(=O)[C@H](CC(C)C)N(C)C(=O)[C@H](C(C)C)NC(=O)[C@H](CC(C)C)N(C)C(=O)CN(C)C1=O
117 | 10.2 | 0.7 | 5.5 |  | CC[C@@H]1NC(=O)[C@H]([C@@H]2O[C@@H](Sc3cc(OC)cc(OC)c3)C[C@H]2C)N(C)C(=O)[C@H](C(C)C)N(C)C(=O)[C@H](CC(C)C)N(C)C(=O)[C@H](CC(C)C)N(C)C(=O)[C@@H](C)NC(=O)[C@H](C)NC(=O)[C@H](CC(C)C)N(C)C(=O)[C@H](C(C)C)NC(=O)[C@H](CC(C)C)N(C)C(=O)CN(C)C1=O
 |  |  |  | Active | C[C@H](CCC(=O)NCCS(=O)(=O)O)[C@H]1CC[C@H]2[C@@H]3CC[C@@H]4C[C@H](O)CC[C@]4(C)[C@H]3CC[C@]12C [TAUROLITHOCHOLIC ACID]
171 | 6.1 | 1.4 | 2.1 |  | CC[C@@H]1NC(=O)[C@H]([C@@H]2O[C@@H](Sc3cccc(NCc4ccccc4)c3)C[C@H]2C)N(C)C(=O)[C@H](C(C)C)N(C)C(=O)[C@H](CC(C)C)N(C)C(=O)[C@H](CC(C)C)N(C)C(=O)[C@@H](C)NC(=O)[C@H](C)NC(=O)[C@H](CC(C)C)N(C)C(=O)[C@H](C(C)C)NC(=O)[C@H](CC(C)C)N(C)C(=O)CN(C)C1=O
122 |  | 0.8 | 7.1 |  | CC[C@@H]1NC(=O)[C@H]([C@@H]2O[C@@H](Sc3cccc(OCc4ccc(F)cc4C)c3)C[C@H]2C)N(C)C(=O)[C@H](C(C)C)N(C)C(=O)[C@H](CC(C)C)N(C)C(=O)[C@H](CC(C)C)N(C)C(=O)[C@@H](C)NC(=O)[C@H](C)NC(=O)[C@H](CC(C)C)N(C)C(=O)[C@H](C(C)C)NC(=O)[C@H](CC(C)C)N(C)C(=O)CN(C)C1=O
101 | 14.8 | 2 | 3.3 |  | CC[C@@H]1NC(=O)[C@H]([C@@H]2O[C@@H](Sc3ccc(Cl)c(OC)c3)C[C@H]2C)N(C)C(=O)[C@H](C(C)C)N(C)C(=O)[C@H](CC(C)C)N(C)C(=O)[C@H](CC(C)C)N(C)C(=O)[C@@H](C)NC(=O)[C@H](C)NC(=O)[C@H](CC(C)C)N(C)C(=O)[C@H](C(C)C)NC(=O)[C@H](CC(C)C)N(C)C(=O)CN(C)C1=O
 | 7.7 | 3 | 2.1 |  | CC[C@@H]1NC(=O)[C@H]([C@@H]2O[C@H](Sc3cccc(OCc4ccccc4)c3)C[C@H]2C)N(C)C(=O)[C@H](C(C)C)N(C)C(=O)[C@H](CC(C)C)N(C)C(=O)[C@H](CC(C)C)N(C)C(=O)[C@@H](C)NC(=O)[C@H](C)NC(=O)[C@H](CC(C)C)N(C)C(=O)[C@H](C(C)C)NC(=O)[C@H](CC(C)C)N(C)C(=O)CN(C)C1=O
256 |  |  |  |  | CC[C@@H]1NC(=O)[C@H]([C@@H]2O[C@@H](Sc3ccc(OCc4ccccc4)cc3)C[C@H]2C)N(C)C(=O)[C@H](C(C)C)N(C)C(=O)[C@H](CC(C)C)N(C)C(=O)[C@H](CC(C)C)N(C)C(=O)[C@@H](C)NC(=O)[C@H](C)NC(=O)[C@H](CC(C)C)N(C)C(=O)[C@H](C(C)C)NC(=O)[C@H](CC(C)C)N(C)C(=O)CN(C)C1=O
990 |  |  |  |  | CC[C@@H]1NC(=O)[C@H]([C@@H]2O[C@@H](Sc3ccc(OC)cc3)C[C@H]2C)N(C)C(=O)[C@H](C(C)C)N(C)C(=O)[C@H](CC(C)C)N(C)C(=O)[C@H](CC(C)C)N(C)C(=O)[C@@H](C)NC(=O)[C@H](C)NC(=O)[C@H](CC(C)C)N(C)C(=O)[C@H](C(C)C)NC(=O)[C@H](CC(C)C)N(C)C(=O)CN(C)C1=O
> 10000 |  |  |  |  | C=C(C)C1C[C@@H](C)[C@H]([C@H]2C(=O)N[C@@H](CC)C(=O)N(C)CC(=O)N(C)[C@@H](CC(C)C)C(=O)N[C@@H](C(C)C)C(=O)N(C)[C@@H](CC(C)C)C(=O)N[C@@H](C)C(=O)N[C@H](C)C(=O)N(C)[C@@H](CC(C)C)C(=O)N(C)[C@@H](CC(C)C)C(=O)N(C)[C@@H](C(C)C)C(=O)N2C)O1 (stereo partly specified)
13500 |  |  |  |  | CC[C@@H]1NC(=O)[C@H]([C@@H]2OC(OC)C[C@H]2C)N(C)C(=O)[C@H](C(C)C)N(C)C(=O)[C@H](CC(C)C)N(C)C(=O)[C@H](CC(C)C)N(C)C(=O)[C@@H](C)NC(=O)[C@H](C)NC(=O)[C@H](CC(C)C)N(C)C(=O)[C@H](C(C)C)NC(=O)[C@H](CC(C)C)N(C)C(=O)CN(C)C1=O (stereo partly specified)
11900 |  |  |  |  | CC[C@@H]1NC(=O)C([C@@H]2OC(O)C[C@H]2C)N(C)C(=O)[C@H](C(C)C)N(C)C(=O)[C@H](CC(C)C)N(C)C(=O)[C@H](CC(C)C)N(C)C(=O)[C@@H](C)NC(=O)[C@H](C)NC(=O)[C@H](CC(C)C)N(C)C(=O)[C@H](C(C)C)NC(=O)[C@H](CC(C)C)N(C)C(=O)CN(C)C1=O (stereo partly specified)
5330 |  |  |  |  | CC[C@@H]1NC(=O)[C@H]([C@@H]2O[C@H](Sc3ccccc3)C[C@H]2C)N(C)C(=O)[C@H](C(C)C)N(C)C(=O)[C@H](CC(C)C)N(C)C(=O)[C@H](CC(C)C)N(C)C(=O)[C@@H](C)NC(=O)[C@H](C)NC(=O)[C@H](CC(C)C)N(C)C(=O)[C@H](C(C)C)NC(=O)[C@H](CC(C)C)N(C)C(=O)CN(C)C1=O
335 |  |  |  |  | CC[C@@H]1NC(=O)[C@H]([C@@H]2O[C@@H](Sc3cccc(OCc4ccc(F)c(Cl)c4)c3)C[C@H]2C)N(C)C(=O)[C@H](C(C)C)N(C)C(=O)[C@H](CC(C)C)N(C)C(=O)[C@H](CC(C)C)N(C)C(=O)[C@@H](C)NC(=O)[C@H](C)NC(=O)[C@H](CC(C)C)N(C)C(=O)[C@H](C(C)C)NC(=O)[C@H](CC(C)C)N(C)C(=O)CN(C)C1=O

SMILES | IC50 (Hepatitis B virus) [nM] | microsomal CLint at 1 µM [1] [µL/min/mg] | microsomal CLint at 1 µM [2] [µL/min/mg] | microsomal CLint at 1 µM [3] [µL/min/mg] | inhibition (INH) [4]
CCCCc1ccc(S[C@H]2C[C@@H](C)[C@H]([C@H]3C(=O)N[C@@H](CC)C(=O)N(C)CC(=O)N(C)[C@@H](CC(C)C)C(=O)N[C@@H](C(C)C)C(=O)N(C)[C@@H](CC(C)C)C(=O)N[C@@H](C)C(=O)N[C@H](C)C(=O)N(C)[C@@H](CC(C)C)C(=O)N(C)[C@@H](CC(C)C)C(=O)N(C)[C@@H](C(C)C)C(=O)N3C)O2)cc1 | 262 | 6.1 | 4 | 2.5 | 
CCOc1cccc(S[C@H]2C[C@@H](C)[C@H]([C@H]3C(=O)N[C@@H](CC)C(=O)N(C)CC(=O)N(C)[C@@H](CC(C)C)C(=O)N[C@@H](C(C)C)C(=O)N(C)[C@@H](CC(C)C)C(=O)N[C@@H](C)C(=O)N[C@H](C)C(=O)N(C)[C@@H](CC(C)C)C(=O)N(C)[C@@H](CC(C)C)C(=O)N(C)[C@@H](C(C)C)C(=O)N3C)O2)c1 | 181 | 18.5 | 2.3 | 4 | 
